According to ChEMBL document CHEMBL4184226, “Design and synthesis of novel senkyunolide analogues as neuroprotective agents” (2018):
Activity calls are given as the source filed them. The rule behind the calls is not given here.

Tests used:
Assay type in all cases: functional, cell-based
[1] = tested on: HT-22; assay: Neuroprotective activity against oxygen glucose deprivation-induced cell death in mouse HT22 cells assessed as increase cell survival at 6.25 to 100 uM by MTT assay
Summary of the method: (§1)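 Mouse hippocampal HT-22 cells were split into blank control, OGD model and treated groups. Treated cells were exposed to oxygen glucose deprivation with test compound at 5 concentrations. The reference compound was dosed at 10 times the test-compound level. Viability was read by MTT and compared against the control and model groups. Each assay was run in triplicate.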

[2] = tested on: HT-22; assay: Neuroprotective activity against H2O2-induced oxidative stress-mediated cell death in mouse HT22 cells assessed as compound level causing increase cell survival at 1 to 100 uM by MTT assay
[3] = tested on: HT-22; assay: Neuroprotective activity against oxygen glucose deprivation-induced cell death in mouse HT22 cells assessed as increase cell survival at 100 uM by MTT assay; summary of the method: as §1

Structure (SMILES)	Activity [1]	Activity [2]	Activity [3]
CCCCC1Oc2cc(OC)ccc2C1=O (stereo unspecified)	Dose-dependent effect	–	–
CCC/C=C1/C(=O)Oc2ccccc21	Dose-dependent effect	–	–
CCC/C=C1/Oc2cc(OC)ccc2C1=O	Dose-dependent effect	Active	–
CCC/C=C1/Oc2ccc(OC(=O)CCC(=O)OC/C=C/COc3no[n+]([O-])c3S(=O)(=O)c3ccccc3)cc2C1=O	Dose-dependent effect	–	–
CCCCC1Oc2c(ccc(OC)c2OC)C1=O (stereo unspecified)	Dose-dependent effect	–	–
CCC/C=C1/Oc2ccccc2C1=O	Dose-dependent effect	–	–
CCC/C=C1/Oc2ccc(OC(=O)CCC(=O)OCCCOc3no[n+]([O-])c3S(=O)(=O)c3ccccc3)cc2C1=O	Dose-dependent effect	Active	Active
CCC/C=C1/Oc2ccc(OC(=O)CCC(=O)OC(C)CCOc3no[n+]([O-])c3S(=O)(=O)c3ccccc3)cc2C1=O (stereo unspecified)	Dose-dependent effect	–	–
CCC/C=C1/Oc2ccc(OC(=O)CCC(=O)OCCCCOc3no[n+]([O-])c3S(=O)(=O)c3ccccc3)cc2C1=O	Dose-dependent effect	Active	–
CCC/C=C1/C(=O)Oc2cc(OC)ccc21	Dose-dependent effect	–	–
CCC/C=C1/C(=O)Oc2ccc(OC)cc21	Dose-dependent effect	–	–
CCC/C=C1/Oc2c(ccc(OC)c2OC)C1=O	Dose-dependent effect	–	–
